Data reported in ChEMBL document CHEMBL1932925, “Synthesis, biological evaluation, and molecular docking studies of cinnamic acyl 1,3,4-thiadiazole amide derivatives as novel antitubulin agents” (Bioorg Med Chem, 2012).
In brackets after ≈: the same amount, converted by molar mass.

Tests used:
[1] = system: MCF7; experiment: Antiproliferative activity against human MCF7 cells after 48 hrs by MTT assay; type: functional, cell-based; conditions: MCF7, 48 h
Summary of the method: (§1)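 Cells diluted to 2×10^4 cells mL⁻¹ in complete medium, plated and held 24 h at 37 °C, 5% CO₂ before dosing at pre-set concentrations. After 48 h exposure, MTT (2.5 mg mL⁻¹ in PBS) added for 4 h, then SDS–isobutyl alcohol–HCl extraction solution overnight at 37 °C. Absorbance read at 570 nm. Three replicate wells per concentration, each assay run at least three times.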

[2] = system: A549; experiment: Antiproliferative activity against human A549 cells after 48 hrs by MTT assay; type: functional, cell-based; conditions: A549, 48 h; summary of the method: as §1
[3] = Inhibition of bovine brain tubulin polymerization preincubated for 10 mins measured after 20 mins; design: species or system Bos taurus
Summary of the method: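 Tubulin purified from bovine brain, used at 10 µM in glutamate buffer and preincubated with varying compound concentrations at 30 °C, then cooled to 0 °C. GTP added and mixtures warmed to 30 °C in a recording spectrophotometer, with assembly followed turbidimetrically.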

[4] = system: MCF7; experiment: Induction of cell cycle arrest in human MCF7 cells assessed as accumulation at G0/G1 phase at 5 ug/ml after 24 hrs by flow cytometric analysis (reference value: 66%); type: functional
[5] = system: MCF7; experiment: Induction of cell cycle arrest in human MCF7 cells assessed as accumulation at S phase at 5 ug/ml after 24 hrs by flow cytometric analysis (reference value: 12%); type: functional
[6] = system: MCF7; experiment: Induction of cell cycle arrest in human MCF7 cells assessed as accumulation at G2/M phase at 5 ug/ml after 24 hrs by flow cytometric analysis (reference value: 18%); type: functional

Structure (SMILES) | IC50 [1] [µg/mL] | IC50 [2] [µg/mL] | IC50 [3] [µg/mL] | Activity [4] [%] | Activity [5] [%] | Activity [6] [%]
O=C(/C=C/c1ccccc1)Nc1nnc(-c2ccccc2)s1 | 1.47 (≈ 4.78 µM) | 1.75 (≈ 5.69 µM) | 5.68 (≈ 18.5 µM) |  |  | 
O=C(/C=C/c1ccc(F)cc1)Nc1nnc(-c2ccccc2)s1 | 1.45 (≈ 4.46 µM) | 1.82 (≈ 5.59 µM) | 5.87 (≈ 18 µM) |  |  | 
O=C(/C=C/c1ccc(C(F)(F)F)cc1)Nc1nnc(-c2ccccc2)s1 | 1.52 (≈ 4.05 µM) | 1.78 (≈ 4.74 µM) | 5.52 (≈ 14.7 µM) |  |  | 
Cc1ccc(/C=C/C(=O)Nc2nnc(-c3ccccc3)s2)cc1 | 1.23 (≈ 3.83 µM) | 1.58 (≈ 4.92 µM) | 4.49 (≈ 14 µM) |  |  | 
COc1ccc(/C=C/C(=O)Nc2nnc(-c3ccccc3)s2)cc1 | 0.83 (≈ 2.46 µM) | 0.76 (≈ 2.25 µM) | 3.02 (≈ 8.95 µM) |  |  | 
O=C(/C=C/c1ccccc1)Nc1nnc(-c2ccc(Cl)cc2)s1 | 1.42 (≈ 4.15 µM) | 2.02 (≈ 5.91 µM) | 6.56 (≈ 19.2 µM) |  |  | 
O=C(/C=C/c1ccc(F)cc1)Nc1nnc(-c2ccc(Cl)cc2)s1 | 1.58 (≈ 4.39 µM) | 2.06 (≈ 5.73 µM) | 7.08 (≈ 19.7 µM) |  |  | 
O=C(/C=C/c1ccc(C(F)(F)F)cc1)Nc1nnc(-c2ccc(Cl)cc2)s1 | 1.65 (≈ 4.03 µM) | 3.09 (≈ 7.54 µM) | 7.83 (≈ 19.1 µM) |  |  | 
Cc1ccc(/C=C/C(=O)Nc2nnc(-c3ccc(Cl)cc3)s2)cc1 | 1.44 (≈ 4.05 µM) | 1.25 (≈ 3.51 µM) | 4.79 (≈ 13.5 µM) |  |  | 
COc1ccc(/C=C/C(=O)Nc2nnc(-c3ccc(Cl)cc3)s2)cc1 | 0.91 (≈ 2.45 µM) | 1.38 (≈ 3.71 µM) | 5.68 (≈ 15.3 µM) |  |  | 
O=C(/C=C/c1ccccc1)Nc1nnc(-c2ccc(Br)cc2)s1 | 1.5 (≈ 3.88 µM) | 2.18 (≈ 5.64 µM) | 7.05 (≈ 18.3 µM) |  |  | 
O=C(/C=C/c1ccc(F)cc1)Nc1nnc(-c2ccc(Br)cc2)s1 | 1.49 (≈ 3.69 µM) | 2.83 (≈ 7 µM) | 8.66 (≈ 21.4 µM) |  |  | 
O=C(/C=C/c1ccc(C(F)(F)F)cc1)Nc1nnc(-c2ccc(Br)cc2)s1 | 1.58 (≈ 3.48 µM) | 4.68 (≈ 10.3 µM) | 10.6 (≈ 23.3 µM) |  |  | 
Cc1ccc(/C=C/C(=O)Nc2nnc(-c3ccc(Br)cc3)s2)cc1 | 1.32 (≈ 3.3 µM) | 1.51 (≈ 3.77 µM) | 5.02 (≈ 12.5 µM) |  |  | 
COc1ccc(/C=C/C(=O)Nc2nnc(-c3ccc(Br)cc3)s2)cc1 | 1.13 (≈ 2.71 µM) | 1.04 (≈ 2.5 µM) | 4.11 (≈ 9.87 µM) |  |  | 
Cc1ccc(-c2nnc(NC(=O)/C=C/c3ccccc3)s2)cc1 | 1.19 (≈ 3.7 µM) | 1.38 (≈ 4.29 µM) | 4.83 (≈ 15 µM) |  |  | 
Cc1ccc(-c2nnc(NC(=O)/C=C/c3ccc(F)cc3)s2)cc1 | 1.27 (≈ 3.74 µM) | 1.23 (≈ 3.62 µM) | 5.08 (≈ 15 µM) |  |  | 
Cc1ccc(-c2nnc(NC(=O)/C=C/c3ccc(C(F)(F)F)cc3)s2)cc1 | 1.1 (≈ 2.82 µM) | 1.61 (≈ 4.13 µM) | 5.16 (≈ 13.3 µM) |  |  | 
Cc1ccc(/C=C/C(=O)Nc2nnc(-c3ccc(C)cc3)s2)cc1 | 0.61 (≈ 1.82 µM) | 1.08 (≈ 3.22 µM) | 4.15 (≈ 12.4 µM) |  |  | 
COc1ccc(/C=C/C(=O)Nc2nnc(-c3ccc(C)cc3)s2)cc1 | 0.35 (≈ 0.996 µM) | 0.66 (≈ 1.88 µM) | 2.64 (≈ 7.51 µM) |  |  | 
COc1ccc(-c2nnc(NC(=O)/C=C/c3ccccc3)s2)cc1 | 0.78 (≈ 2.31 µM) | 0.68 (≈ 2.02 µM) | 3.08 (≈ 9.13 µM) |  |  | 
COc1ccc(-c2nnc(NC(=O)/C=C/c3ccc(F)cc3)s2)cc1 | 0.85 (≈ 2.39 µM) | 0.75 (≈ 2.11 µM) | 3.05 (≈ 8.58 µM) |  |  | 
COc1ccc(-c2nnc(NC(=O)/C=C/c3ccc(C(F)(F)F)cc3)s2)cc1 | 0.79 (≈ 1.95 µM) | 0.69 (≈ 1.7 µM) | 3.17 (≈ 7.82 µM) |  |  | 
COc1ccc(-c2nnc(NC(=O)/C=C/c3ccc(C)cc3)s2)cc1 | 0.31 (≈ 0.882 µM) | 0.58 (≈ 1.65 µM) | 2.56 (≈ 7.28 µM) |  |  | 
COc1ccc(/C=C/C(=O)Nc2nnc(-c3ccc(OC)cc3)s2)cc1 | 0.28 (≈ 0.762 µM) | 0.52 (≈ 1.42 µM) | 1.16 (≈ 3.16 µM) | 2 | 2 | 68
COc1cc2c(c(OC)c1OC)-c1ccc(OC)c(=O)cc1[C@@H](NC(C)=O)CC2 [COLCHICINE] | 0.53 (≈ 1.33 µM) | 0.75 (≈ 1.88 µM) |  | 2 | 3 | 79
COc1ccc(/C=C\c2cc(OC)c(OC)c(OC)c2)cc1O [COMBRETASTATIN A4] | 0.41 (≈ 1.3 µM) | 0.55 (≈ 1.74 µM) | 0.81 (≈ 2.56 µM) |  |  | 
